Results on 46 compounds are retold here after ChEMBL document CHEMBL4837214, “Design, synthesis, and biological evaluation of novel tetrahydroprotoberberine derivatives to reduce SREBPs expression for the treatment of hyperlipidemia” (Eur J Med Chem, 2021).

Each structure is given as a SMILES string. The source made the active and inactive calls. The calls are words filed in the database; no cut-off is given here.

The first experiment deals with HepG2. The experiment in a line: Down regulation of intracellular TC level in human HepG2 cells at 10 uM measured after 24 hrs. Type of experiment: functional, cell-based. In outline: (§1)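 HepG2 cells grown in six-well plates and exposed 24 h to compound at […]. Cells collected in PBS and sonicated (5 s on, 10 s off, 60 s total). Total cholesterol or triglyceride measured with a colorimetric determination kit.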
For the compound `COc1cc2c(cc1OC)C1Cc3ccc(OC)c(OS(=O)(=O)c4c(C(C)C)cc(C(C)C)cc4C(C)C)c3CN1CC2` (centres undefined), the outcome was Active.

For the compound `COc1ccc2c(c1OCc1ccc([N+](=O)[O-])cc1)CN1CCc3cc4c(cc3C1C2)OCO4` (centres undefined), the outcome was Active.

As to `COc1cc2c(cc1OC)C1Cc3ccc(OC)c(OC(=O)C4CC4)c3CN1CC2` (centres undefined), the result was Active.

Take `CCCOc1c(OC)ccc2c1CN1CCc3cc4c(cc3C1C2)OCO4` (centres undefined): the outcome was Active.

The subject of the next experiment is HepG2. The experiment in a line: Cytotoxicity against human HepG2 cells assessed as reduction in cell viability at 10 uM after 24 hrs by CCK8 assay. Type of experiment: functional. For orientation: Tetrazolium assays rely on reduction of a dye to a coloured formazan, in cell work by metabolically active cells.
Regarding `COc1cc2c(cc1OC)C1Cc3ccc(OC)c(OS(=O)(=O)c4cccs4)c3CN1CC2` (centres undefined), the Activity is 89.2%.

With `COc1ccc2c(c1OC(=O)c1cccc(C)c1)CN1CCc3cc4c(cc3C1C2)OCO4` (centres undefined), the Activity was 90.1%.

For the compound `COc1ccc2c(c1OC(=O)c1ccco1)CN1CCc3cc4c(cc3C1C2)OCO4` (centres undefined), the Activity amounted to 83.9%.

As to `C/C=C/C(=O)Oc1c(OC)ccc2c1CN1CCc3cc(OC)c(OC)cc3C1C2` (centres undefined), the Activity was 81.7%.

In the case of `CCCS(=O)(=O)Oc1c(OC)ccc2c1CN1CCc3cc(OC)c(OC)cc3C1C2` (centres undefined), the Activity is 80.2%.

As for `COc1cc2c(cc1OC)C1Cc3ccc(OC)c(OC(=O)C4CCCCC4)c3CN1CC2` (centres undefined), the Activity turned out to be 85.5%.

With `COc1cc2c(cc1OC)C1Cc3ccc(OC)c(OS(=O)(=O)c4ccc(Cl)c([N+](=O)[O-])c4)c3CN1CC2` (centres undefined), the Activity was determined as 94.7%.

`COc1cc2c(cc1OC)C1Cc3ccc(OC)c(OS(=O)(=O)c4c(C)cc(C)cc4C)c3CN1CC2` (centres undefined): the Activity is 73.3%.

As for `COc1cc2c(cc1OC)C1Cc3ccc(OC)c(OS(=O)(=O)c4c(C(C)C)cc(C(C)C)cc4C(C)C)c3CN1CC2` (centres undefined), the Activity turned out to be 91.1%.

Take `COc1ccc2c(c1OC(=O)C1CC1)CN1CCc3cc4c(cc3C1C2)OCO4` (centres undefined): the Activity worked out at 90.7%.

For the compound `COc1cc2c(cc1OC)C1Cc3ccc(OC)c(OC(=O)C(C)(C)CCl)c3CN1CC2` (centres undefined), the Activity was 91.2%.

Consider `CCCCOc1c(OC)ccc2c1CN1CCc3cc4c(cc3C1C2)OCO4` (centres undefined), for which the Activity turned out to be 98.1%.

In the case of `COc1ccc2c(c1OC(=O)C1CCCCC1)CN1CCc3cc4c(cc3C1C2)OCO4` (centres undefined), the Activity is given as 90.7%.

Turning to `C/C=C/C(=O)Oc1c(OC)ccc2c1CN1CCc3cc4c(cc3C1C2)OCO4` (centres undefined), the Activity is 84.3%.

Take `CCOc1ccccc1C(=O)Oc1c(OC)ccc2c1CN1CCc3cc4c(cc3C1C2)OCO4` (centres undefined): the Activity amounted to 96%.

With `COc1ccc2c(c1OS(=O)(=O)c1c(C(C)C)cc(C(C)C)cc1C(C)C)CN1CCc3cc4c(cc3C1C2)OCO4` (centres undefined), the Activity is 92.8%.

For `COc1cc2c(cc1OC)C1Cc3ccc(OC)c(OC(=O)c4ccco4)c3CN1CC2` (centres undefined), the Activity was 80.9%.

Consider `COc1ccc2c(c1OCc1cc(F)ccc1F)CN1CCc3cc4c(cc3C1C2)OCO4` (centres undefined), for which the Activity worked out at 87.7%.

For `COc1cc2c(cc1OC)C1Cc3ccc(OC)c(OS(=O)(=O)c4ccc(F)cc4)c3CN1CC2` (centres undefined), the Activity was determined as 93.4%.

Take `COc1ccc2c(c1OS(=O)(=O)c1ccc(Cl)c([N+](=O)[O-])c1)CN1CCc3cc4c(cc3C1C2)OCO4` (centres undefined): the Activity was found to be 93.4%.

For `COc1ccc2c(c1OS(=O)(=O)c1c(C)cc(C)cc1C)CN1CCc3cc4c(cc3C1C2)OCO4` (centres undefined), the Activity came out at 80.7%.

As for `COc1cc2c(cc1OC)C1Cc3ccc(OC)c(OC(=O)C45CC6CC(CC(C6)C4)C5)c3CN1CC2` (centres undefined), the Activity was found to be 99.3%.

On to `COc1cc2c(cc1OC)C1Cc3ccc(OC)c(OC(=O)c4cccc(C)c4)c3CN1CC2` (centres undefined), for which the Activity stood at 84.3%.

For the compound `CCOc1ccccc1C(=O)Oc1c(OC)ccc2c1CN1CCc3cc(OC)c(OC)cc3C1C2` (centres undefined), the Activity amounted to 84.6%.

On to `COc1ccc2c(c1OC(=O)c1ccc(F)cc1)CN1CCc3cc4c(cc3C1C2)OCO4` (centres undefined), for which the Activity is on record as 85.6%.

As for `COc1ccc2c(c1OC(=O)c1ccc(CCl)cc1)CN1CCc3cc4c(cc3C1C2)OCO4` (centres undefined), the Activity amounted to 97.8%.

Take `COc1cc2c(cc1OC)C1Cc3ccc(OC)c(OS(=O)(=O)c4ccc(Br)cc4)c3CN1CC2` (centres undefined): the Activity is reported as 86.5%.

`COc1cc2c(cc1OC)C1Cc3ccc(OC)c(OC(=O)c4ccc(F)cc4)c3CN1CC2` (centres undefined): the Activity was determined as 95.1%.

As for `COc1cc2c(cc1OC)C1Cc3ccc(OC)c(OC(=O)c4cccc(Br)c4)c3CN1CC2` (centres undefined), the Activity was determined as 80.2%.

In the case of `C=C(C)C(=O)Oc1c(OC)ccc2c1CN1CCc3cc(OC)c(OC)cc3C1C2` (centres undefined), the Activity was found to be 95.4%.

On to `COc1cc2c(cc1OC)C1Cc3ccc(OC)c(OC(=O)C4CC4)c3CN1CC2` (centres undefined), for which the Activity was 91.2%.

`COc1ccc2c(c1OS(=O)(=O)c1cccs1)CN1CCc3cc4c(cc3C1C2)OCO4` (centres undefined): the Activity came out at 93.4%.

With `COc1cc2c(cc1OC)C1Cc3ccc(OC)c(OS(=O)(=O)c4ccccc4[N+](=O)[O-])c3CN1CC2` (centres undefined), the Activity turned out to be 84.8%.

Take `CCCC(CCC)C(=O)Oc1c(OC)ccc2c1CN1CCc3cc(OC)c(OC)cc3C1C2` (centres undefined): the Activity was found to be 97.9%.

Regarding `CCS(=O)(=O)Oc1c(OC)ccc2c1CN1CCc3cc(OC)c(OC)cc3C1C2` (centres undefined), the Activity came to 87.7%.

With `COc1ccc2c(c1OC(=O)C(C)(C)CCl)CN1CCc3cc4c(cc3C1C2)OCO4` (centres undefined), the Activity came out at 99.6%.

`COc1cc2c(cc1OC)C1Cc3ccc(OC)c(OC(=O)c4ccc(CCl)cc4)c3CN1CC2` (centres undefined): the Activity stood at 88.3%.

Turning to `COc1ccc2c(c1OS(=O)(=O)c1ccccc1[N+](=O)[O-])CN1CCc3cc4c(cc3C1C2)OCO4` (centres undefined), the Activity is reported as 88.8%.

Take `COc1ccc2c(c1OS(=O)(=O)c1ccc(F)cc1)CN1CCc3cc4c(cc3C1C2)OCO4` (centres undefined): the Activity came out at 86.8%.

Regarding `COc1ccc2c(c1OC(=O)C13CC4CC(CC(C4)C1)C3)CN1CCc3cc4c(cc3C1C2)OCO4` (centres undefined), the Activity is 80.2%.

As for `CCOc1c(OC)ccc2c1CN1CCc3cc4c(cc3C1C2)OCO4` (centres undefined), the Activity turned out to be 87.7%.

In the case of `COc1cc2c(cc1OC)C1Cc3ccc(OC)c(OS(=O)(=O)c4cc(C)ccc4C)c3CN1CC2` (centres undefined), the Activity is given as 81.4%.

For `COc1ccc2c(c1OC(=O)c1cccc(Br)c1)CN1CCc3cc4c(cc3C1C2)OCO4` (centres undefined), the Activity is given as 85%.

In the case of `COc1ccc2c(c1OS(=O)(=O)c1cc(C)ccc1C)CN1CCc3cc4c(cc3C1C2)OCO4` (centres undefined), the Activity amounted to 84.5%.

With `CCCOc1c(OC)ccc2c1CN1CCc3cc4c(cc3C1C2)OCO4` (centres undefined), the Activity is reported as 101.5%.

The subject of a further experiment is HepG2. The experiment in a line: Down regulation of intracellular TG level in human HepG2 cells at 10 uM measured after 24 hrs. It is filed as functional, cell-based. An outline of the steps:
as §1
Regarding `COc1cc2c(cc1OC)C1Cc3ccc(OC)c(OS(=O)(=O)c4c(C(C)C)cc(C(C)C)cc4C(C)C)c3CN1CC2` (centres undefined), the outcome was Active.

Consider `CCCCOc1c(OC)ccc2c1CN1CCc3cc4c(cc3C1C2)OCO4` (centres undefined), for which the result was Active.

As for `COc1ccc2c(c1OCc1ccc([N+](=O)[O-])cc1)CN1CCc3cc4c(cc3C1C2)OCO4` (centres undefined), the result was Active.

Regarding `COc1cc2c(cc1OC)C1Cc3ccc(OC)c(OC(=O)C4CC4)c3CN1CC2` (centres undefined), the result was Active.

In the case of `CCCOc1c(OC)ccc2c1CN1CCc3cc4c(cc3C1C2)OCO4` (centres undefined), the outcome was Active.
